For experiment [1], the target named is Sodium- and chloride-dependent GABA transporter 1 (Mus musculus, UniProt P31648). Kind of experiment: Inhibition of [3H]GABA uptake at mouse GAT1 expressed in HEK cells. It counts as cell-based, HEK293.
For experiment [2], the target named is T1, GABA transporter 2 (Mus musculus) (UniProt P31651).
T1 sequence (whole entry): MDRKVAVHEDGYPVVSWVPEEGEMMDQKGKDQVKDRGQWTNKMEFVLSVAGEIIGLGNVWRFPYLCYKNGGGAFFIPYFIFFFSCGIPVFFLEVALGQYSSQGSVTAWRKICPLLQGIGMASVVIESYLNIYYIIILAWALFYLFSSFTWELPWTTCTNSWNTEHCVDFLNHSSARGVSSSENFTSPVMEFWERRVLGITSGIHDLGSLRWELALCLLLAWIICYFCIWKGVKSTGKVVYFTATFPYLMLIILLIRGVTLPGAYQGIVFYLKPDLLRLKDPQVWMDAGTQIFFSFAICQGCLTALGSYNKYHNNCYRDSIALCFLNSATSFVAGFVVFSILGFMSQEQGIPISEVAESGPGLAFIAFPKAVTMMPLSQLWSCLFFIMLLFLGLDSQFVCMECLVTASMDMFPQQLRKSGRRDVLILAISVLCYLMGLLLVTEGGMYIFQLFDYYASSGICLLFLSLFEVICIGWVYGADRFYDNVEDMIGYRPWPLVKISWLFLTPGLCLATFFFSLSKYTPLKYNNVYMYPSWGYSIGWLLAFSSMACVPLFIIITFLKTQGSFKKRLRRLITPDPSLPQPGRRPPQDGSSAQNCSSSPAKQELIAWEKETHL
Kind of experiment: Inhibition of [3H]GABA uptake at mouse GAT2 expressed in HEK cells assessed as remaining [3H]GABA uptake at 100 uM relative to control. It counts as cell-based. The conditions noted are these: HEK293. In outline: (§1)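 Stable mGAT2-HEK cells were trypsinized, PBS-washed, and suspended in Krebs-Tris pH 7.2 at about 200,000 cells/well. Cells were preincubated 25 min at 37 °C with compound (1% DMSO), then exposed to 20 nM [³H]GABA plus 20 nM unlabeled GABA for 10 min.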

Experiment [3] deals with T2, GABA transporter 3 (Mus musculus) (UniProt P31649).
T2 sequence (whole entry): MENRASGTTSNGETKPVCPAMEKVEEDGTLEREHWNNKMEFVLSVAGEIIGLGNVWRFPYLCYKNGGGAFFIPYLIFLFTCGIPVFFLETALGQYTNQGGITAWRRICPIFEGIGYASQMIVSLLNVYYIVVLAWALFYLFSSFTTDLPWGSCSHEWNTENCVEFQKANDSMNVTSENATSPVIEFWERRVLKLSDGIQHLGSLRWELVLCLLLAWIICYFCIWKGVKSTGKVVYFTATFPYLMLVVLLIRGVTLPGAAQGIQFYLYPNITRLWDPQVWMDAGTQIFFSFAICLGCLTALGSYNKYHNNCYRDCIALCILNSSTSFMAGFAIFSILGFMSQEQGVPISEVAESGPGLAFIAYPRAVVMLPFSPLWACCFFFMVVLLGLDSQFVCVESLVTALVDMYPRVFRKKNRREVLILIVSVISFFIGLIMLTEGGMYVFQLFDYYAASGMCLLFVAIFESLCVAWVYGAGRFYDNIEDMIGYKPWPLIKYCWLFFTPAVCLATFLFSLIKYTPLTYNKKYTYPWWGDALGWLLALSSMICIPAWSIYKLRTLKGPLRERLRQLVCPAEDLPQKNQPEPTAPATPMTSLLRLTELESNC
Kind of experiment: Inhibition of [3H]GABA uptake at mouse GAT3 expressed in HEK cells assessed as remaining [3H]GABA uptake at 100 uM relative to control. It counts as cell-based. The conditions noted are these: HEK293. The essentials: (§2)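 Stably transfected HEK cells were trypsinized, washed in PBS, and resuspended in Krebs-Tris buffer pH 7.2 at about 100,000 cells/well. They were pre-equilibrated 25 min at 37 °C with compound in 1% DMSO, then given 8 nM [³H]GABA plus 32 nM unlabeled GABA for 4 min.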

Experiment [4] addresses T3, GABA transporter 4 (Mus musculus) (UniProt P31650).
T3 sequence (whole entry): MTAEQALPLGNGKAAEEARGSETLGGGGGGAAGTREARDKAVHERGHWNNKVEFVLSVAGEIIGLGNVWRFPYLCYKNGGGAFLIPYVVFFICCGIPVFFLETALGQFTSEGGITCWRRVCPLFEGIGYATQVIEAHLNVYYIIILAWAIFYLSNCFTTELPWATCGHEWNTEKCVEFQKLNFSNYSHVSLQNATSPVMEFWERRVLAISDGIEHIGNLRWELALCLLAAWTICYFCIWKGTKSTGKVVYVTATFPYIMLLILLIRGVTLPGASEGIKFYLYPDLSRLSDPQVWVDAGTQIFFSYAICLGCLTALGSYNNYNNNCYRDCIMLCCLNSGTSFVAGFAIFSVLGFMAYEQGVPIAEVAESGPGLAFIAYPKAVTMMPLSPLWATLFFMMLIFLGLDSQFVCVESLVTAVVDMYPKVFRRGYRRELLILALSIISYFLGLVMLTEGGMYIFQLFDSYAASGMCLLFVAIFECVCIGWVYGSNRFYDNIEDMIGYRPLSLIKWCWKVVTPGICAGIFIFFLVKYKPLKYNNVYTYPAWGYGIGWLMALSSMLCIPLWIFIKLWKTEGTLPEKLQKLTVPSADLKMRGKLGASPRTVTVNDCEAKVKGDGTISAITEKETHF
The experiment in a line: Inhibition of [3H]GABA uptake at mouse GAT4 expressed in HEK cells assessed as remaining [3H]GABA uptake at 100 uM relative to control. It counts as cell-based. The settings on record: HEK293. The essentials: as §2

Experiment [5] deals with Sodium- and chloride-dependent GABA transporter 1 (Mus musculus) (UniProt P31648). Kind of experiment: Inhibition of [3H]GABA uptake at mouse GAT1 expressed in HEK cells assessed as remaining [3H]GABA uptake at 100 uM relative to control. The settings on record: HEK293. In kind it is cell-based. The essentials:
as §2

Another experiment deals with T4, GABA transporter 2 (Mus musculus, UniProt P31651).
T4 sequence (P31651 whole entry): T1 sequence (whole entry)
Kind of experiment: Inhibition of [3H]GABA uptake at mouse GAT2 expressed in HEK cells. It counts as cell-based, HEK293. The essentials:
as §1

The target of a further experiment is T5, GABA transporter 3 (Mus musculus, UniProt P31649).
T5 sequence (P31649 whole entry): T2 sequence (whole entry)
Kind of experiment: Inhibition of [3H]GABA uptake at mouse GAT3 expressed in HEK cells. It counts as cell-based, HEK293.

The target of another experiment is T6, GABA transporter 4 (Mus musculus, UniProt P31650).
T6 sequence (P31650 whole entry): T3 sequence (whole entry)
The experiment in a line: Inhibition of [3H]GABA uptake at mouse GAT4 expressed in HEK cells. It counts as cell-based, HEK293.

Experimental findings from ChEMBL document CHEMBL1140995, “Synthesis and biological evaluation of aminomethylphenol derivatives as inhibitors of the murine GABA transporters mGAT1-mGAT4” (Eur J Med Chem, 2008) are described below.

The structures appear in SMILES notation.

In turn, `Cc1ccsc1C(=CCCN1CCC[C@@H](C(=O)O)C1)c1sccc1C` [TIAGABINE] showed an IC50 in experiment [1] of 0.132 µM. Besides, the Activity is 52% in experiment [2], 64% in experiment [3] and 73% in experiment [4].
On to `COc1ccc(C(OCCNCc2c(F)cc(F)c(O)c2F)(c2ccc(OC)cc2)c2ccc(OC)cc2)cc1`, for which the Activity worked out at 87% in experiment [5], 89% in experiment [2], 56% in experiment [3] and 64% in experiment [4].
With `COc1ccc(C(OCCN2CCC[C@H](C(=O)O)C2)(c2ccc(OC)cc2)c2ccc(OC)cc2)cc1`, the Activity in experiment [2] is 56%.
On to `O=C(O)C1=CCCNC1` [GUVACINE], for which the IC50 was 13.5 µM in experiment [1], 490 µM on GABA transporter 2, 25.7 µM at GABA transporter 3 (read-out: pIC50 (converted)) and 25.7 µM against GABA transporter 4.
On to `CCCCCCCCCCCCNCc1cccc(O)c1`, for which the IC50 in experiment [1] was 20.9 µM; on GABA transporter 2, 15.1 µM; on GABA transporter 3 (read-out: pIC50 (converted)) it was 5.62 µM; at GABA transporter 4, 25.1 µM.
On the same counts, the results for `COc1ccc(C(OCCNCc2ccc(OC)c(O)c2)(c2ccc(OC)cc2)c2ccc(OC)cc2)cc1` are 25.7 µM, 20.9 µM, 8.91 µM and 14.5 µM.
Consider `Oc1cccc(CNCCC=C(c2ccccc2)c2ccccc2)c1`, for which the IC50 in experiment [1] was 28.8 µM; on GABA transporter 2 it was 17.8 µM; at GABA transporter 3 (read-out: pIC50 (converted)), 7.94 µM; on GABA transporter 4, 20.9 µM.
Regarding `Oc1c(F)cc(CNCCC=C(c2ccccc2)c2ccccc2)cc1F`, the Activity was found to be 70% in experiment [5], 82% in experiment [2], 66% in experiment [3] and 76% in experiment [4].
With `COc1ccc(C(OCCNCc2ccccc2O)(c2ccc(OC)cc2)c2ccc(OC)cc2)cc1`, the IC50 in experiment [1] was 26.9 µM; against GABA transporter 2 it was 11.7 µM; at GABA transporter 3 (read-out: pIC50 (converted)), 8.32 µM; on GABA transporter 4 it was 16.2 µM.
With `Oc1cccc(CNCCC(c2ccccc2)c2ccccc2)c1`, the IC50 in experiment [1] was 87.1 µM; on GABA transporter 2, 47.9 µM; at GABA transporter 3 (read-out: pIC50 (converted)), 38 µM; against GABA transporter 4, 50.1 µM.
On the same counts, the results for `COc1ccc(C(OCCNCc2cccc(O)c2)(c2ccc(OC)cc2)c2ccc(OC)cc2)cc1` are 43.7 µM, 12.9 µM, 9.55 µM and 7.76 µM.
Take `CCCCCCCCCCCCNCc1ccc(OC)c(O)c1`: the IC50 in experiment [1] is 12.3 µM; on GABA transporter 2, 12.6 µM; on GABA transporter 3 (read-out: pIC50 (converted)), 2.69 µM; against GABA transporter 4 it was 8.71 µM.
In the case of `COc1ccc(C(OCCNCc2cc(F)c(O)c(F)c2)(c2ccc(OC)cc2)c2ccc(OC)cc2)cc1`, the Activity in experiment [5] was 59%; in experiment [2], 64%; in experiment [3], 51%; in experiment [4], 67%.
For `COc1ccc(CNCCC=C(c2ccccc2)c2ccccc2)cc1O`, the IC50 in experiment [1] is 18.6 µM; at GABA transporter 2 it was 19.5 µM; at GABA transporter 3 (read-out: pIC50 (converted)), 12 µM; on GABA transporter 4, 22.9 µM.
Turning to `O=C(O)C1=CCCN(CCON=C(c2ccccc2)c2ccccc2)C1`, the IC50 in experiment [1] is 0.148 µM; on GABA transporter 2, 631 µM; at GABA transporter 3 (read-out: pIC50 (converted)), 240 µM; at GABA transporter 4, 851 µM.
On to `Oc1ccccc1CNCCC(c1ccccc1)c1ccccc1`, for which the IC50 was 52.5 µM in experiment [1], 18.2 µM against GABA transporter 2, 24.5 µM on GABA transporter 3 (read-out: pIC50 (converted)) and 25.1 µM against GABA transporter 4.
As to `COc1ccc(C(OCCNCc2ccc(F)c(O)c2F)(c2ccc(OC)cc2)c2ccc(OC)cc2)cc1`, the results for the IC50 (in experiment [1]; at GABA transporter 3 (read-out: IC50)) were 85.1 µM and 10.2 µM, respectively. Also, the Activity in experiment [2] is 54%; in experiment [4], 82%.
For `Oc1ccccc1CNCCC=C(c1ccccc1)c1ccccc1`, the IC50 in experiment [1] is 33.1 µM; against GABA transporter 2 it was 14.5 µM; on GABA transporter 3 (read-out: pIC50 (converted)), 7.76 µM; against GABA transporter 4 it was 14.8 µM.
Turning to `CCCCCCCCCCCCNCc1ccccc1O`, the IC50 in experiment [1] is 58.9 µM; on GABA transporter 2, 28.8 µM; at GABA transporter 3 (read-out: pIC50 (converted)), 18.6 µM; against GABA transporter 4, 63.1 µM.
Take `O=C(O)C1CCCN(CCC=C(c2ccccc2)c2ccccc2)C1` (configuration not stated): the IC50 in experiment [1] is 0.692 µM; against GABA transporter 2, 372 µM; at GABA transporter 3 (read-out: pIC50 (converted)), 195 µM; on GABA transporter 4 it was 275 µM.
